# From ChEMBL document CHEMBL1152458, “Voriconazole inhibits melanization in Cryptococcus neoformans” (2007)
# Calls of active or inactive are those of the source.
# What was measured:
# [1] = test system: Cryptococcus neoformans; experiment: Inhibition of melanin formation in Cryptococcus neoformans ATCC 24067 at =<0.5 times MIC after 10 days by plating assay; type: functional, organism-based
# Outline: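 Strain 24067 yeast grown on minimal-medium agar plates containing 1 mM L-dopa, with or without drug, 10 days at 30°C. Read-out was visual dark pigmentation of colonies and of surrounding agar from secreted laccase. Plates run in triplicate, experiment performed twice.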
# [2] = test system: Cryptococcus neoformans; experiment: Antifungal activity against Cryptococcus neoformans ATCC 24067 after 72 hrs by NCCLS M27A method; type: functional; details: ATCC 24067, 72 h
# [3] = test system: Cryptococcus neoformans; experiment: Inhibition of melanin formation in Cryptococcus neoformans ATCC 24067 at 0.25 times MIC coincubated with L-dopa for 7 days by dry-weight measurement; type: functional; parameters: scale not given: the % may be the effect or the level left
# Outline: (§1)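 5 x 10^4 yeasts grown in 50 ml minimal medium + 1 mM L-dopa ± drug (0.25 or 0.5 MIC) at 30°C, 150 rpm, for 7 days. Melanin "ghosts" were isolated by cell-wall lysing enzymes (10 mg/ml, overnight 30°C), proteinase K (1 mg/ml, SDS buffer pH 7.8, 37°C overnight) and boiling 6 M HCl for 1 h. They were then lyophilized and weighed.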
# [4] = test system: Cryptococcus neoformans; experiment: Inhibition of melanin formation in Cryptococcus neoformans ATCC 24067 at 0.5 times MIC coincubated with L-dopa for 7 days by dry-weight measurement; type: functional; parameters: scale not given: the % may be the effect or the level left; outline: as §1
# [5] = test system: Cryptococcus neoformans; experiment: Reduction in LAC1 gene expression in Cryptococcus neoformans ATCC 24067 at 0.25 to 0.5 times MIC after 7 days by qRT-PCR relative to control; type: functional
# Outline: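 Cells grown 7 days at 30°C on foil-covered minimal-medium agar + 1 mM L-dopa ± drug (0.25 or 0.5 MIC). Total RNA was DNase-treated and reverse transcribed, then LAC1 was measured by real-time PCR (40 cycles, 55°C annealing) with melting curve. Expression was normalized to ACT1 using the threshold-cycle method.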
# [6] = test system: Cryptococcus neoformans; experiment: Inhibition of intact recombinant Cryptococcus neoformans ATCC 24067 laccase-mediated ABTS oxidation at 0.5 times MIC after 2 hrs
# Outline: (§2)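 Yeasts grown 72 h at 30°C in asparagine medium with glucose, then 36 h without glucose. Intact cells were used at 1 x 10^8/ml in PBS ± voriconazole. Alternatively, bead-beaten cytoplasmic extracts in 0.1 M Na2HPO4 with protease inhibitor were used. ABTS 1 mM final, 30°C for 2 h; cells removed and A420 read against a no-ABTS baseline. Rhus laccase (1 U/ml) served as positive control. Run twice.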
# [7] = test system: Toxicodendron vernicifluum; experiment: Inhibition of cytoplasmic extract of recombinant Rhus vernificera laccase-mediated ABTS oxidation at 0.5 times MIC after 2 hrs; outline: as §2
# [8] = test system: Cryptococcus neoformans; experiment: Increase in phagocytosis of Cryptococcus neoformans ATCC 24067 by mouse J774.16 cells at 0.25 to 0.5 times MIC; type: functional, organism-based
# Outline: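 Yeasts (5 x 10^4 in 25 ml minimal medium + 1 mM L-dopa, 0.25 or 0.5 MIC drug, 30°C, 150 rpm) sampled on days 3, 5 and 7. They were PBS-washed and added 1:1 to J774.16 macrophages with 10 µg/ml mAb 18B7 for 2 h at 37°C. Monolayers were washed, methanol-fixed and Giemsa-stained. Index is internalized yeasts per macrophage, from 3 wells × 3 fields (~100 macrophages each) at x400.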
# [9] = test system: Toxicodendron vernicifluum; experiment: Inhibition of Rhus vernificera recombinant laccase-mediated ABTS oxidation
# Outline: (§3)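 Commercial Rhus vernificera laccase incubated with voriconazole, varying concentrations of either enzyme or drug, in PBS. ABTS 1 mM final, 30°C for 2 h, with absorbance read at 420 nm.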
# [10] = test system: Toxicodendron vernicifluum; experiment: Inhibition of recombinant Rhus vernificera laccase-mediated ABTS oxidation measured as inhibition activity with respect to decrease in enzyme concentration from 1 to 0.001 U/mL at 1 ug/ml; outline: as §3
# [11] = test system: Cryptococcus neoformans; experiment: Antifungal activity against Cryptococcus neoformans ATCC 24067 assessed as effect on growth rate at 0.25 to 0.5 times MIC; type: functional, organism-based
# Outline: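 C. neoformans 24067 grown at 30°C in minimal medium with L-dopa, with drug at several sub-MIC levels up to 0.5 MIC. Inoculum was 5 x 10^4 cells in 50 ml per concentration, with growth followed over time.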
Structure (SMILES),MIC [2] [µg/mL],Activity [3] [%],Activity [4] [%],Activity [5],further results
C[C@@H]1[C@H](O)[C@@H](C)/C=C/C=C/C=C/C=C/C=C/C=C/C=C/[C@H](O[C@@H]2O[C@H](C)[C@@H](O)[C@H](N)[C@@H]2O)C[C@@H]2O[C@](O)(C[C@@H](O)C[C@@H](O)[C@H](O)CC[C@@H](O)C[C@@H](O)CC(=O)O[C@H]1C)C[C@H](O)[C@H]2C(=O)O [AMPHOTERICIN B],0.125,,,,Activity [1]: inactive
CC[C@H](C)C[C@H](C)CCCCCCCCC(=O)N[C@H]1C[C@@H](O)[C@@H](NCCN)NC(=O)[C@@H]2[C@@H](O)CCN2C(=O)[C@H]([C@H](O)CCN)NC(=O)[C@H]([C@H](O)[C@@H](O)c2ccc(O)cc2)NC(=O)[C@@H]2C[C@@H](O)CN2C(=O)[C@H]([C@@H](C)O)NC1=O [CASPOFUNGIN],8,,,,
OC(Cn1cncn1)(Cn1cncn1)c1ccc(F)cc1F [FLUCONAZOLE],1,2.7,17.3,inactive,
CCC(C)n1ncn(-c2ccc(N3CCN(c4ccc(OCC5COC(Cn6cncn6)(c6ccc(Cl)cc6Cl)O5)cc4)CC3)cc2)c1=O (stereo not drawn) [ITRACONAZOLE],< 0.625,,,,
C[C@@H](c1ncncc1F)[C@](O)(Cn1cncn1)c1ccc(F)cc1F [VORICONAZOLE],0.015,82.1,94.5,40%,Activity [6]: Active; Activity [7]: Active; Activity [8]: Active; Activity [9]: Dose-dependent effect; Activity [10]: Active; Activity [11]: inactive
